Measurements published in ChEMBL document CHEMBL1125678, “Quinazolineacetic acids and related analogues as aldose reductase inhibitors” (J Med Chem, 1991).

Tests used:
[1] = biological target: Aldo-keto reductase family 1 member B1 (Bos taurus) (UniProt P16116); test: In vitro inhibition of aldose reductase in partially purified bovine lens preparation at a concentration of 4*10e -8M.
How it was run: (§1)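 Enzyme from bovine lens, partially purified by the cited method with the final chromatographic step omitted. DL-Glyceraldehyde was the substrate. Test compounds were run in duplicate at 1×10⁻⁵, 1×10⁻⁶, 1×10⁻⁷ or 4×10⁻⁸ M. Values are % inhibition of enzymatic activity.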

[2] = biological target: Aldo-keto reductase family 1 member B1 (Bos taurus) (UniProt P16116); test: In vitro inhibition of aldose reductase in partially purified bovine lens preparation at a concentration of 10e -7M.; how it was run: as §1
Rattus norvegicus [3] = test: In vivo inhibition of galactitol accumulation in the diaphragm of rats fed 20% galactose for 4 day at 97 mg/kg/day dose; type: functional
How it was run: (§2)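 Male Sprague-Dawley rats (50–70 g) in groups of six were fed chow with 20% (w/w) galactose. Controls received 20% glucose instead. Test compound was mixed into the diet, and dose was calculated from actual food intake. Rats were killed by decapitation after 4 days. Result is % lowering of tissue galactitol versus galactose-fed controls, as the mean of six animals, compared by Dunnett's multiple comparison.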

Rattus norvegicus [4] = test: In vivo inhibition of galactitol accumulation in the sciatic nerve of rats fed 20% galactose for 4 day at 97 mg/kg/day dose; type: functional
Rattus norvegicus [5] = test: In vivo inhibition of galactitol accumulation in the diaphragm of rats fed 20% galactose for 4 day at 90 mg/kg/day dose; type: functional; how it was run: as §2
Rattus norvegicus [6] = test: In vivo inhibition of galactitol accumulation in the sciatic nerve of rats fed 20% galactose for 4 day at 95 mg/kg/day dose; NS= No Significant inhibition of polyol accumulation; type: functional, organism-based

`O=C(O)Cn1c(=O)c2cc(I)ccc2n(Cc2ccc(Br)cc2F)c1=O` gave an inhibition [1] of 64%, an inhibition [2] of 83% and a Lowering (Rattus norvegicus [3]) of 83%. It also gave a Lowering (Rattus norvegicus [4]) of 64%.
In the case of `O=C(O)CN1CN(Cc2ccc(Br)cc2F)c2ccc(Cl)cc2C1=O`, the inhibition [1] is reported as 23%, the inhibition [2] is reported as 51% and the Lowering (Rattus norvegicus [5]) is reported as 38%. The Lowering (Rattus norvegicus [6]) was “Not significant”.
